Experimental data from ChEMBL document CHEMBL1147036, “An NQO1- and PARP-1-mediated cell death pathway induced in non-small-cell lung cancer cells by beta-lapachone” (2007).
Active and inactive are the calls of the source.

What was measured:
NCI-H596 [1] = experiment: Induction of ATP depletion in NQO1 expressing human H596 cells at 10 uM by luciferase based bioluminescence assay; assay type: functional, cell-based
How it was run: (§1)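 Cells exposed to 10 μM drug, harvested at set times; ATP measured in whole-cell extracts by luciferase bioluminescence. DIC coadded with drug in NQO1 inhibition arms. Means ± SE, three or more experiments in triplicate.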

NCI-H596 [2] = experiment: Reversal of PARP1 hyperactivation in NQO1 expressing human H596 cells assessed as PAR formation in presence of 3-aminobenzamide; assay type: functional, cell-based
How it was run: (§2)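 Cells pretreated 2 h with or without 25 mM 3-aminobenzamide, then exposed to drug with or without 3-AB for 20 min; PAR formation read by Western blot.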

NCI-H596 [3] = experiment: Induction of oxidative stress in NQO1 expressing human H596 cells assessed as reactive oxygen species generation at 10 uM after 1 hr by flow cytometry; assay type: functional, cell-based
How it was run: (§3)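 Cells given 10 μM drug ± 50 μM DIC; ROS monitored over a time course by conversion of chloromethyl-dichlorodihydrofluorescein diacetate to fluorescent product, read by flow cytometry. 2 mM H2O2 or 10 μM antimycin A for 20 min as positive controls. Means ± SE, three experiments in duplicate.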

A549 [4] = experiment: Reversal of induction of ATP depletion in NQO1 expressing human A549 cells at 10 uM in presence of 40 uM dicoumarol by luciferase based bioluminescence assay; assay type: functional, cell-based; conditions: in the assay text read “50 uM dicoumarol” for “40 uM dicoumarol”; how it was run: as §1
A549 [5] = experiment: Cytotoxicity against NQO1 expressing human A549 cells after 2 hrs; assay type: functional; conditions: A549, 2 h, read-out: LD50 (the source's name)
How it was run: (§4)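 Long-term relative survival assay: cells exposed to drug for 2 h (A549 with or without 50 μM dicoumarol), drug removed, then grown 7 days post-treatment in DMEM with 10% FBS at 37°C, 5% CO2. Survival read from DNA content and confirmed by colony-forming ability. LD50 from dose-response; means ± SE, at least three experiments in triplicate. H596 line stably expressing NQO1 via retroviral vector, puromycin-selected.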

A549 [6] = experiment: Induction of DNA damage in NQO1 expressing human A549 cells at 10 uM after 2 hrs by alkaline comet tail assay; assay type: functional, cell-based
How it was run: (§5)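 Cells exposed 10 μM drug for 2 h, ± 50 μM DIC; 2 mM H2O2 for 2 h as positive control. Alkaline comet assay, SYBR Green staining, fluorescence microscopy; tail lengths quantified in arbitrary units. Means ± SE from three experiments.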

A549 [7] = experiment: Induction of PARP1 hyperactivation in NQO1 expressing human A549 cells assessed as PAR accumulation at 10 uM for 10 mins by Western blot; assay type: functional, cell-based
A549 [8] = experiment: Induction of NAD+ depletion in NQO1 expressing human A549 cells at 6 uM after 1 hr by luciferase based bioluminescence assay; assay type: functional
How it was run: (§6)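 A549 cells pretreated with 5 μM BAPTA-AM or mock, then given 6 μM drug for 1 h; percent NAD+ loss measured as surrogate of PARP-1 hyperactivation, expressed as % of control.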

A549 [9] = experiment: Reversal of induction of DNA damage in human A549 cells in presence of 3-aminobenzamide at 10 uM after 2 hrs; assay type: functional, cell-based
A549 [10] = experiment: Reversal of PARP1 hyperactivation in NQO1 expressing human A549 cells assessed as PAR formation at 6 uM in presence of 1,2-bis(2-aminophenoxy)ethane-N,N,N',N'-tetraacetic acid acetoxymethyl ester; assay type: functional, cell-based
How it was run: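 A549 cells pretreated with 5 μM BAPTA-AM or mock, then exposed to 6 μM drug for 10 min; lysates probed for PAR by Western blot.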

NCI-H596 [11] = experiment: Induction of PARP1 hyperactivation in NQO1 deficient human H596 cells assessed as PAR accumulation at 10 uM for 10 mins by Western blot; assay type: functional, cell-based
A549 [12] = experiment: Induction of ATP depletion in NQO1 expressing human A549 cells at 10 uM by luciferase based bioluminescence assay; assay type: functional, cell-based; how it was run: as §1
A549 [13] = experiment: Reversal of cell death in human A549 cells at 10 uM in presence of 3-aminobenzamide after 2 hrs; assay type: functional, cell-based
NCI-H596 [14] = experiment: Induction of PARP1 hyperactivation in NQO1 expressing human H596 cells assessed as PAR accumulation at 10 uM for 10 mins by Western blot; assay type: functional, cell-based
NCI-H596 [15] = experiment: Reversal of induction of PARP1 hyperactivation in NQO1 expressing human H596 cells assessed as PAR accumulation at 10 uM for 10 mins by Western blot; assay type: functional, cell-based
A549 [16] = experiment: Reversal of induction of NAD+ depletion in NQO1 expressing human A549 cells at 6 uM in presence of 1,2-bis(2-aminophenoxy)ethane-N,N,N',N'-tetraacetic acid acetoxymethyl ester; assay type: functional, cell-based; how it was run: as §6
A549 [17] = experiment: Induction of DNA damage in NQO1 expressing human A549 cells at 10 uM in presence of dicoumarol after 2 hrs by alkaline comet tail assay; assay type: functional, cell-based; how it was run: as §5
A549 [18] = experiment: Induction of NAD+ depletion in NQO1 expressing human A549 cells at 10 uM by luciferase based bioluminescence assay; assay type: functional, cell-based
How it was run: (§7)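 10 μM drug ± 40 μM DIC; intracellular NAD+ measured at set times and expressed as % treated/control. Means ± SE of at least three independent experiments, each in duplicate.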

NCI-H596 [19] = experiment: Induction of DNA damage in NQO1 deficient human H596 cells at 10 uM after 2 hrs by alkaline comet tail assay; assay type: functional, cell-based; how it was run: as §5
NCI-H596 [20] = experiment: Induction of NAD+ depletion in NQO1 expressing human H596 cells at 10 uM by luciferase based bioluminescence assay; assay type: functional, cell-based; how it was run: as §7
[21] = Cytotoxicity against NQO1 expressing human H596 cells after 2 hrs; assay type: functional; conditions: NCI-H596, 2 h, read-out: LD50 (the source's name); how it was run: as §4
A549 [22] = experiment: Reversal of induction of nucleotide depletion in NQO1 expressing human A549 cells in presence of 3-aminobenzamide by luciferase based bioluminescence assay; assay type: functional, cell-based
How it was run: (§8)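 Cells pretreated 2 h ± 25 mM 3-AB, then drug ± 3-AB; harvested at set times. NAD+ as % treated/control; ATP by luciferase bioluminescence of whole-cell extracts. Means ± SE of three experiments.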

NCI-H596 [23] = experiment: Reversal of induction of NAD+ depletion in NQO1 expressing human H596 cells at 10 uM in presence of 40 uM dicoumarol by luciferase based bioluminescence assay; assay type: functional, cell-based; how it was run: as §7
A549 [24] = experiment: Induction of oxidative stress in NQO1 expressing human A549 cells assessed as reactive oxygen species generation at 10 uM after 1 hr by flow cytometry; assay type: functional, cell-based; how it was run: as §3
NCI-H596 [25] = experiment: Cytotoxicity against NQO1 expressing human H596 cells assessed as long term survival at =>5 uM for 2 hrs; assay type: functional, cell-based
How it was run: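 Isogenic H596 lines (retroviral NQO1 or empty vector, pooled, puromycin 1.0 μg/ml selected) in DMEM/10% FBS, 37°C, 5% CO2. Drug given 2 h, then removed; relative survival from DNA content after 7 days' growth. Confirmed by colony formation; means ± SE of three experiments in triplicate.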

A549 [26] = experiment: Reversal of induction of cell death in human A549 cells in presence of 3-aminobenzamide at 10 uM after 48 hrs by TUNEL assay; assay type: functional, cell-based
NCI-H596 [27] = experiment: Reversal of induction of nucleotide depletion in NQO1 expressing human H596 cells in presence of 3-aminobenzamide by luciferase based bioluminescence assay; assay type: functional, cell-based; how it was run: as §8
A549 [28] = experiment: Reversal of cell death in NQO1 expressing human A549 cells at 6 uM in presence of 1,2-bis(2-aminophenoxy)ethane-N,N,N',N'-tetraacetic acid acetoxymethyl ester; assay type: functional, cell-based
NCI-H596 [29] = experiment: Reversal of induction of ATP depletion in NQO1 expressing human H596 cells at 10 uM in presence of 40 uM dicoumarol by luciferase based bioluminescence assay; assay type: functional, cell-based; how it was run: as §1
A549 [30] = experiment: Reversal of PAR-polymer formation in NQO1 expressing human A549 cells at 10 uM in presence of 50 uM dicoumarol; assay type: functional, cell-based
NCI-H596 [31] = experiment: Reversal of PAR-polymer formation in NQO1 expressing human H596 cells at 10 uM in presence of 50 uM dicoumarol; assay type: functional, cell-based
A549 [32] = experiment: Reversal of PARP1 hyperactivation in NQO1 expressing human A549 cells assessed as PAR formation in presence of 3-aminobenzamide; assay type: functional, cell-based; how it was run: as §2
A549 [33] = experiment: Reversal of induction of NAD+ depletion in NQO1 expressing human A549 cells at 10 uM in presence of 40 uM dicoumarol by luciferase based bioluminescence assay; assay type: functional, cell-based; how it was run: as §7
NCI-H596 [34] = experiment: Induction of DNA damage in NQO1 expressing human H596 cells at 10 uM after 2 hrs by alkaline comet tail assay; assay type: functional, cell-based; how it was run: as §5
NCI-H596 [35] = experiment: Induction of DNA damage in NQO1 expressing human H596 cells at 10 uM in presence of dicoumarol after 2 hrs by alkaline comet tail assay; assay type: functional, cell-based; how it was run: as §5

CC1(C)CCC2=C(O1)c1ccccc1C(=O)C2=O [LAPACHONE]
43%: Activity (A549 [8])
2.5 µM: CC50 (A549 [5])
inactive: Activity (NCI-H596 [11]) | Activity (A549 [17]) | Activity (NCI-H596 [19]) | Activity (NCI-H596 [35])
active: Activity (NCI-H596 [1]) | Activity (NCI-H596 [2]) | Activity (NCI-H596 [3]) | Activity (A549 [4]) | Activity (A549 [6]) | Activity (A549 [7]) | Activity (A549 [9]) | Activity (A549 [10]) | Activity (A549 [12]) | Activity (A549 [13]) | Activity (NCI-H596 [14]) | Activity (NCI-H596 [15]) | Activity (A549 [16]) | Activity (A549 [18]) | Activity (NCI-H596 [20]) | Activity (A549 [22]) | Activity (NCI-H596 [23]) | Activity (A549 [24]) | Activity (NCI-H596 [25]) | Activity (A549 [26]) | Activity (NCI-H596 [27]) | Activity (A549 [28]) | Activity (NCI-H596 [29]) | Activity (A549 [30]) | Activity (NCI-H596 [31]) | Activity (A549 [32]) | Activity (A549 [33]) | Activity (NCI-H596 [34])
4 µM: CC50 [21]
